This is an account of results in publication PMC12409571 (ACS Omega, 2025).

In one assay the target is rat TRPM8 (Rattus norvegicus, UniProt Q8R455). As to the kind of experiment: Compound selectivity fluorescence-based Ca2+ assay, menthol-stimulated TRPM8. The class given is cell-based. The note with it: 30 μM menthol; PHL-B different concentrations; sesamin 20 μM. An outline of the steps:
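HEK293T cells were cotransfected with rat TRPM8 and GCaMP6s and assayed after 48 h with GCaMP6s fluorescence. Channels were activated with 30 μM menthol; 20 μM sesamin served as the reference inhibitor. Read-out F/F0; N = 3–5 independent experiments.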

For a further assay, the target named is human TRPV1 (Homo sapiens, UniProt Q8NER1). As to the kind of experiment: Compound selectivity fluorescence-based Ca2+ assay, capsaicin-stimulated TRPV1. The class given is cell-based. The note with it: 10 μM capsaicin; PHL-B 0.1-10 μM; capsazepine 1 μM.
Chain of human TRPV1 (Q8NER1 whole entry): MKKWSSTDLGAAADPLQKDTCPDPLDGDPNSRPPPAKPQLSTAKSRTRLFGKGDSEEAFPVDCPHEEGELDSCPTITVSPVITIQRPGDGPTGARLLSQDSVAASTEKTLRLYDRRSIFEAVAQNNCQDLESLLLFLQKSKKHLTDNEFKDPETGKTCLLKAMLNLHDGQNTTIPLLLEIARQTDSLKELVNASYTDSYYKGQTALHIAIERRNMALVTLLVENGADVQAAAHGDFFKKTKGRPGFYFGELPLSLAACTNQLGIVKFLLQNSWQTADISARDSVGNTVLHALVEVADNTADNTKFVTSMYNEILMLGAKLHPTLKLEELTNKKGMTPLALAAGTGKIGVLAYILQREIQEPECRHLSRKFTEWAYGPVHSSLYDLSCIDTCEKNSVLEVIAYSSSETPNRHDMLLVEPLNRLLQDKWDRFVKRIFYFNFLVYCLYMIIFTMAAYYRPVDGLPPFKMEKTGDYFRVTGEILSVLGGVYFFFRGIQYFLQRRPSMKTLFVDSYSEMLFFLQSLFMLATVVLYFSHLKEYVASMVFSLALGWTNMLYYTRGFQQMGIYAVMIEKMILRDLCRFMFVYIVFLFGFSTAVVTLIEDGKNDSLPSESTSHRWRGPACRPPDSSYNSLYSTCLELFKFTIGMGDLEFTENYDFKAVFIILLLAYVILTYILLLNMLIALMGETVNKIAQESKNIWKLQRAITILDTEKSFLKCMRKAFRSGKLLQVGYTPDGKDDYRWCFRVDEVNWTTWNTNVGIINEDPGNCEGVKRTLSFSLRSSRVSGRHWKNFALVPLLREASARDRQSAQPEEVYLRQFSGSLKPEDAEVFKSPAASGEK
Another assay concerns TRPA1 channels. The note with it: read-out: EC50 (activation of TRPA1 channels); cited from earlier work.
For assay [1], the target named is T1, human TRPA1 (Homo sapiens, UniProt O75762). The experiment in a line: Cell-attached single-channel recordings of TRPA1 in HEK293T cells. The note with it: −60 mV; 100 μM AITC alone, or with 5 μM PHL-B. It is filed as cell-based.
T1 sequence (O75762 whole entry): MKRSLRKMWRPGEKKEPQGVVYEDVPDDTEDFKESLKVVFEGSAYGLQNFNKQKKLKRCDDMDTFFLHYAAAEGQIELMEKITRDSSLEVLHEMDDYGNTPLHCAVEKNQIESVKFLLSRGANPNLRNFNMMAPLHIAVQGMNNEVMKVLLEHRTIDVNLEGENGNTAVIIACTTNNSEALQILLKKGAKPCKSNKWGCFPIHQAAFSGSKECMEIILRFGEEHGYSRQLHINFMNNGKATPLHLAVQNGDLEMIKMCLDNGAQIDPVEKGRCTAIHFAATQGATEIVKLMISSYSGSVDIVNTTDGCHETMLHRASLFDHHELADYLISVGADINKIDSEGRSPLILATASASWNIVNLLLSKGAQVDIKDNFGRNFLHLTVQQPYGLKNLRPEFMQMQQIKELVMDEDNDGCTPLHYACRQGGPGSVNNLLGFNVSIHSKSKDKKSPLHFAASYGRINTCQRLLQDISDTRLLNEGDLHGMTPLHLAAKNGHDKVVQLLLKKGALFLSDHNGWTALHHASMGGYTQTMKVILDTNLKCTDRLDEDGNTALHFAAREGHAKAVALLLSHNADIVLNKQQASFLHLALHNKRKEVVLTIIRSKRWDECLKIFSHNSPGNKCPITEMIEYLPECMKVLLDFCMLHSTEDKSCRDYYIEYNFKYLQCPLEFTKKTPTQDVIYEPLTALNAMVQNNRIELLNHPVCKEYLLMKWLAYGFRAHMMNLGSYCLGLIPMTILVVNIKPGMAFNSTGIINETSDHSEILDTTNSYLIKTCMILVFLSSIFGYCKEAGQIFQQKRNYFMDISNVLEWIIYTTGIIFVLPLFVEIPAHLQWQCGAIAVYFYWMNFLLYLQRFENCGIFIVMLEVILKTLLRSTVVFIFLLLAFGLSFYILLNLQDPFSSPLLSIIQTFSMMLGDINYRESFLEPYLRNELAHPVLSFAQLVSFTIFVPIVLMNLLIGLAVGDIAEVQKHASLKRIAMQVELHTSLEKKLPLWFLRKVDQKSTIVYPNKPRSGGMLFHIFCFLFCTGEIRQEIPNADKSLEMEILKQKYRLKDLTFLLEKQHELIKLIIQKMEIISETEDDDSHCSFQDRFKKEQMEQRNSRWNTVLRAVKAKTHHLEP
For assay [2], the target named is T1, human TRPA1. As to the kind of experiment: Whole-cell patch clamp of TRPA1 currents in HEK293T cells. The class given is cell-based.
The mark [3] stands for this setting: 100 μM AITC alone, or 100 μM AITC + 5 μM PHL-B, voltage ramp.

Chain of rat TRPM8 (Q8R455 whole entry): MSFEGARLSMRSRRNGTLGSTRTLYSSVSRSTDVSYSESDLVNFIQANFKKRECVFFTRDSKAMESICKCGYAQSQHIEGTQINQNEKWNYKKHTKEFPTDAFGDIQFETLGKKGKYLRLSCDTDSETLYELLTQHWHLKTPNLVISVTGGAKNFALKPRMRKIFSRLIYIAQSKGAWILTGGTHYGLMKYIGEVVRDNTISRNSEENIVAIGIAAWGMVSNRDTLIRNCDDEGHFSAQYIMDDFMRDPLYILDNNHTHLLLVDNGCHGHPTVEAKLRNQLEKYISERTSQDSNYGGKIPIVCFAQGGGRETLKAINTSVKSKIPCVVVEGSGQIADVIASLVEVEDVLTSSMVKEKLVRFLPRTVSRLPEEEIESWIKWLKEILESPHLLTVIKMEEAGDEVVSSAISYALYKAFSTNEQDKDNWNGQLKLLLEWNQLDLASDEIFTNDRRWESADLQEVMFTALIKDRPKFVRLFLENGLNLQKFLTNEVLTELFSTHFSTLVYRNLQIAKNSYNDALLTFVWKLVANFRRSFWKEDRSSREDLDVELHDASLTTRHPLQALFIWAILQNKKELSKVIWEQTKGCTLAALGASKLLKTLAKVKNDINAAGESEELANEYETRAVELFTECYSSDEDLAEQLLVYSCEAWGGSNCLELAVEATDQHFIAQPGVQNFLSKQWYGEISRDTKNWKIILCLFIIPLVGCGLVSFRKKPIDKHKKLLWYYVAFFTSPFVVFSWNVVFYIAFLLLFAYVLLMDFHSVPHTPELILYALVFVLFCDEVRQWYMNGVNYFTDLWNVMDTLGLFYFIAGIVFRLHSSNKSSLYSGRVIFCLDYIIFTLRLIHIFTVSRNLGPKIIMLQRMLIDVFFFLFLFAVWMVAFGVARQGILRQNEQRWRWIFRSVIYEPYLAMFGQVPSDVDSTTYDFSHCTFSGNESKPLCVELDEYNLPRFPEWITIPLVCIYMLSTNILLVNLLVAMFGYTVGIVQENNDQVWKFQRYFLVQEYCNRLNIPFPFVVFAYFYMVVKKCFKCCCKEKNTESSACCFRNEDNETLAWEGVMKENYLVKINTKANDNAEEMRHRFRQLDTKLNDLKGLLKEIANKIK

Turning to `c1cc2c(cc1[C@H]1OC[C@H]3[C@@H]1CO[C@@H]3c1ccc3c(c1)OCO3)OCO2` [sesamin], the “effect on menthol-induced Ca2+ influx (TRPM8)” value on rat TRPM8 is reported as “practically inhibited all”.
With `Oc1cc2c(cc1O)CN(C(=S)NCCc1ccc(Cl)cc1)CCC2` [Capsazepine, capsazepine], the “effect on capsaicin-induced normalized fluorescence (TRPV1)” value at human TRPV1 is on record as “fully abolished”.
The EC50 is the concentration needed to bring the measured effect to its halfway point. For the compound `CC(C)c1cc2c(c(O)c1O)[C@@]13CCCC(C)(C)[C@@H]1C[C@@H]2OC3=O` [carnosol], the EC50 with TRPA1 channels is about 12 µM.
Turning to `C=CCN=C=S` [AITC, allyl isothiocyanate], the “fold increase of channel open probability (PO) over basal” value at human TRPA1 [1] is listed as “approximately 150 fold”. Moreover, at human TRPA1 [2] (setting [3]), the “current density at +50 mV” value was found to be 30.5 ± 2.9 pA/pF and the “current density at −100 mV” value was −91.73 ± 11.47 pA/pF. Moreover, at human TRPA1 [2] (−60 mV, 100 μM AITC, or 100 μM AITC + 5 μM PHL-B), the “τoff (time course of recovery)” value is 28.6 ± 3.4 ms.
